Source: ChEMBL document CHEMBL1138529, “Efficacy, pharmacokinetics, and metabolism of tetrahydroquinoline inhibitors of Plasmodium falciparum protein farnesyltransferase” (Antimicrob Agents Chemother, 2007)

What was measured:
[1] = Permeability from apical to basolateral side in human Caco-2 cells; assay type: ADME, cell-based; settings: read-out: permeability
[2] = AUC in Sprague-Dawley rat at 50 mg/kg, po; assay type: ADME, organism-based; set-up: dose 50 mg/kg, route oral; settings: plasma
How it was run: (§1)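 Three female BALB/c mice (lines for mice, 8–10 weeks) or three female Sprague-Dawley rats (10–12 weeks) per group; 50 mg/kg oral gavage in 3% EtOH-7% Tween 80-90% normal saline. Plasma sampled at set times (tail bleed in mice, saphenous vein in rats), extracted with acetonitrile plus internal standard, quantified by LC/MS; AUC as mean of three animals.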

[3] = Cmax in Sprague-Dawley rat at 50 mg/kg, po; assay type: ADME, organism-based; set-up: dose 50 mg/kg, route oral; settings: in vivo
How it was run: (§2)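 50 mg/kg by oral gavage in 3% EtOH-7% Tween 80-90% normal saline to groups of three females (BALB/c mice, 8–10 weeks, tail bleed; Sprague-Dawley rats, 10–12 weeks, saphenous vein). Plasma extracted with acetonitrile/internal standard, LC/MS; means of three animals. Oral elimination half-life depends on absorption rate as well as elimination.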

[4] = Inhibition of Plasmodium falciparum protein farnesyltransferase by SPA method
Plasmodium falciparum [5] = experiment: Antiplasmodial activity against Plasmodium falciparum by [3H]hypoxanthine uptake; assay type: functional; settings: read-out: ED50 (the source's name)
How it was run: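 Asynchronous P. falciparum (3D7 or K1) in RPMI 1640 with 20% heat-inactivated human A+ plasma, 0.5% parasitemia and 0.5% hematocrit; compound serially diluted, top final 5 μM, 48 h at 37°C under 5% CO2/5% O2/90% N2, then [8-3H]hypoxanthine 0.3 μCi added for 24 h.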

Mus musculus [6] = experiment: Toxicity in BALB/c mouse at 50 mg/kg, po; assay type: organism-based; set-up: dose 50 mg/kg, route oral; settings: in vivo
Rattus norvegicus = experiment: Toxicity in Sprague-Dawley rat at 50 mg/kg, po; assay type: organism-based; set-up: dose 50 mg/kg, route oral; settings: in vivo
How it was run: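 Female Sprague-Dawley rats, 10-12 weeks, three per group. 50 mg/kg oral gavage in 3% EtOH-7% Tween 80-90% normal saline. Saphenous vein plasma sampled over time, and animals observed for adverse reactions.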

[7] = Metabolic stability in mouse liver microsomes; assay type: ADME, Microsome
How it was run: (§3)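 Pooled female liver microsomes at 0.5 mg/ml in 0.1 M potassium phosphate pH 7.4, 3 mM MgCl2, 1 mM EDTA, with NADPH regenerating system (1 mM NADP+, 5 mM glucose-6-phosphate, 1 U/ml G6PDH). Preincubated 10 min at 37°C, then compound added to 1 μM final. Time points quenched with 3 volumes acetonitrile plus internal standard; parent quantified by LC/MS; half-life reported.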

[8] = AUC in BALB/c mouse at 50 mg/kg, po; assay type: ADME, organism-based; set-up: dose 50 mg/kg, route oral; settings: plasma; how it was run: as §1
[9] = Cmax in BALB/c mouse at 50 mg/kg, po; assay type: ADME, organism-based; set-up: dose 50 mg/kg, route oral; settings: in vivo; how it was run: as §2
[10] = Elimination half life in BALB/c mouse at 50 mg/kg, po; assay type: ADME, organism-based; set-up: dose 50 mg/kg, route oral; settings: in vivo, read-out: beta t1/2; how it was run: as §2
[11] = Metabolic stability in rat liver microsomes; assay type: ADME, Microsome; how it was run: as §3
[12] = Elimination half life in Sprague-Dawley rat at 50 mg/kg, po; assay type: ADME, organism-based; set-up: dose 50 mg/kg, route oral; settings: in vivo, read-out: beta t1/2; how it was run: as §2
Plasmodium falciparum [13] = experiment: Antiplasmodial activity against chloroquine-sensitive Plasmodium falciparum 3D7 by [3H]hypoxanthine uptake; assay type: functional; settings: read-out: ED50 (the source's name)
How it was run: (§4)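 Asynchronous cultures at 0.5% parasitemia and 0.5% hematocrit in RPMI 1640 with 20% heat-inactivated human A+ plasma, exposed to serially diluted inhibitor (top final 5 μM, from DMSO stock) under 5% CO2/5% O2/90% N2 at 37°C for 48 h. [3H]hypoxanthine was then added for 24 h and harvested counts were background-subtracted against DMSO-only controls. ED50 came from linear regression, as the mean of duplicates.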

Plasmodium falciparum [14] = experiment: Antiplasmodial activity against chloroquine-resistant Plasmodium falciparum K1 by [3H]hypoxanthine uptake; assay type: functional; settings: read-out: ED50 (the source's name); how it was run: as §4
[15] = AUC in Sprague-Dawley rat at 2 mg/kg, iv; assay type: ADME, organism-based; set-up: dose 2 mg/kg, route intravenous; settings: plasma
How it was run: (§5)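 Three female Sprague-Dawley rats per group (10–12 weeks), jugular-vein catheterized; 2 mg/kg in 3% EtOH-7% Tween 80-90% normal saline given through the catheter. Plasma drawn from the catheter at set times, acetonitrile extraction with internal standard, LC/MS quantification.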

[16] = Elimination half life in Sprague-Dawley rat at 2 mg/kg, iv; assay type: ADME, organism-based; set-up: dose 2 mg/kg, route intravenous; settings: in vivo, read-out: beta t1/2; how it was run: as §5
[17] = Oral bioavailability in Sprague-Dawley rat; assay type: ADME, organism-based; settings: in vivo
How it was run: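 Female Sprague-Dawley rats, 10-12 weeks, three per group. Oral gavage at 50 mg/kg and jugular-catheter i.v. dose at 2 mg/kg, both in 3% EtOH-7% Tween 80-90% saline. Plasma taken over time, acetonitrile extraction with internal standard, LC/MS. Bioavailability computed as oral AUC/i.v. AUC.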

[18] = Permeability from basolateral to apical side in human Caco-2 cells; assay type: ADME, cell-based; settings: read-out: permeability
How it was run: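 Caco-2 clone TC7 grown on laminin-coated porous inserts and used 19-21 days after seeding; integrity checked by TEER and [3H]mannitol flux. Monolayers equilibrated 30 min at 37°C in HBSS/5 mM HEPES pH 7.4. Compound at 50 μM final added to basolateral donor side. Apical receiver sampled at 60 min, 37°C with shaking; LC/MS; Papp calculated from 60-min concentrations.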

Mus musculus [19] = experiment: Plasma concentration in BALB/c mouse at 50 mg/kg, po; assay type: ADME, organism-based; set-up: dose 50 mg/kg, route oral; settings: in vivo
How it was run: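 Female BALB/c mice, 8-10 weeks, three per group. Single 50 mg/kg oral gavage in 3% EtOH-7% Tween 80-90% normal saline. Plasma collected by tail bleed at set times, frozen at −20°C, acetonitrile-extracted with internal standard, quantified by LC/MS.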

| Papp A→B [1] [nm/s] | Papp B→A [18] [nm/s] | concentration (Mus musculus [19]) [µM] | SMILES | AUC [2] [µM·h] | Cmax [3] [µM] | IC50 [4] [µM] | EC50 (Plasmodium falciparum [5]) [µM] | Activity (Mus musculus [6]) | Activity (Rattus norvegicus) | half-life [7] [min] | AUC [8] [µM·h] | Cmax [9] [µM] | half-life [10] [min] | half-life [11] [min] | half-life [12] [min] | EC50 (Plasmodium falciparum [13]) [µM] | EC50 (Plasmodium falciparum [14]) [µM] | AUC [15] [µM·h] | half-life [16] [min] | bioavailability [17] [%] |
| --- | --- | --- | --- | --- | --- | --- | --- | --- | --- | --- | --- | --- | --- | --- | --- | --- | --- | --- | --- | --- |
| 10 |  |  | Cn1cncc1CN1CC(N(CC2CCN(C(=O)OCc3ccccc3)CC2)S(=O)(=O)c2ccccn2)Cc2cc(C#N)ccc21 (stereo unspecified) | 10.9 | 4.5 | 0.0005 | 0.016 | Non-toxic | Non-toxic |  |  |  |  |  |  |  |  |  |  |  |
| 10 |  |  | CC(C)OC(=O)N1CCC(CN(C2Cc3cc(C#N)ccc3N(Cc3cncn3C)C2)S(=O)(=O)c2ccccn2)CC1 (stereo unspecified) | 10.9 | 4.5 | 0.0005 | 0.016 | Non-toxic | Non-toxic |  |  |  |  |  |  |  |  |  |  |  |
| 2 | 239 | 1 | Cn1cnc(S(=O)(=O)N(Cc2ccccn2)C2Cc3cc(C#N)ccc3N(Cc3cncn3C)C2)c1 (stereo unspecified) |  |  |  |  | Non-toxic |  |  |  |  |  |  |  |  |  |  |  |  |

Second part, the compound before the results:

| SMILES | Papp A→B [1] [nm/s] | Papp B→A [18] [nm/s] | concentration (Mus musculus [19]) [µM] | AUC [2] [µM·h] | Cmax [3] [µM] | IC50 [4] [µM] | EC50 (Plasmodium falciparum [5]) [µM] | Activity (Mus musculus [6]) | Activity (Rattus norvegicus) | half-life [7] [min] | AUC [8] [µM·h] | Cmax [9] [µM] | half-life [10] [min] | half-life [11] [min] | half-life [12] [min] | EC50 (Plasmodium falciparum [13]) [µM] | EC50 (Plasmodium falciparum [14]) [µM] | AUC [15] [µM·h] | half-life [16] [min] | bioavailability [17] [%] |
| --- | --- | --- | --- | --- | --- | --- | --- | --- | --- | --- | --- | --- | --- | --- | --- | --- | --- | --- | --- | --- |
| CC(C)COC(=O)N1CCC(CN(C2Cc3cc(C#N)ccc3N(Cc3cncn3C)C2)S(=O)(=O)c2ccccn2)CC1 (stereo unspecified) |  |  |  | 33.8 | 8.4 | 0.0007 | 0.062 |  |  | 5.1 | 4.67 | 5.4 | 26 | 18 | 62 | 0.062 | 0.062 |  |  |  |
| Cn1cncc1CN1CC(N(CC2CCN(C(=O)OC(C)(C)C)CC2)S(=O)(=O)c2ccccn2)Cc2cc(C#N)ccc21 (stereo unspecified) | 155 |  |  | 30.1 | 6.3 | 0.0015 |  |  |  |  | 11.8 |  | 54 | 10 | 151 | 0.155 | 0.18 | 0.967 | 55 | 124 |
| CCOC(=O)N1CCC(CN(C2Cc3cc(C#N)ccc3N(Cc3cncn3C)C2)S(=O)(=O)c2ccccn2)CC1 (stereo unspecified) | 26 |  |  |  |  | 0.0006 | 0.055 | Non-toxic | Non-toxic |  |  |  |  | 12 |  | 0.055 | 0.04 |  |  |  |
